Assay results as given in the RNAGym collection of RNA variant scans (doi:10.1126/science.aae0568).
This sample holds only a part of the variants without activity.

B1: tRNA (parent)
chain: GUUCCGUUGGCGUAAUGGUAACGCGUCUCCCUCCUAAGGAGAAGACUGCGGGUUCGAGUCCCGUACGGAACG

Variants of: B1
Assay: yeast fitness relative to wild type (ratio to wild type); higher = fitter; tRNA-Arg(CCU), competitive growth, 37 C, YPD
Summary of the method: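 For this measurement, the tRNA-Arg(CCU) gene was varied by chemical synthesis at a 3% per-site mutation rate across 69 sites, and each variant was placed at the native genomic locus in Saccharomyces cerevisiae. The pooled strains went through a 24-hour competition in YPD at 37°C in six parallel replicates, with amplicons from start and end populations read by 100-nucleotide paired-end sequencing. Darwinian fitness relative to wild type followed from the change in each genotype's frequency. Genotypes needed ≥ 100 starting reads, and estimates < 0.5 were set to 0.5.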

Compared with GUUCCGUUGGCGUAAUGGUAACGCGUCUCCCUCCUAAGGAGAAGACUGCGGGUUCGAGUCCCGUGCGGCACG, GUUCCGUUGGCGUAAUGGUAACGCGUCUCCCUCCUAAGGAGAAGACUGCGGGUUCGAGUCGCCUACGAAACG is lower in yeast fitness: 0.984 for the first, no more than 0.5 for the second.

First: GUUCCGUUGGCGUAAUGGUAACGCGUCUCCCUCCUAAGGAGAAGACUGCGGGUUCGAGUCCUCCACGGAACG
Second: GUUCCGUUGGCGUAAUGGUAACGCGUCUCCCUCCUAAGGAGAAGACUGCGGGUUCGAGUUGCGUACGGAACG
The yeast fitness of the first is higher: 0.789 for the first, 0.643 for the second.

First: GUUCCGUUGGCGUAAUGGUAACGCGUCUCCCUCCUAAGGAGAAGACUGCGGGUUCGAGUCUCGUACGGUUCG
Second: GUUCCGUUGGCGUAAUGGUAACGCGUCUCCCUCCUAAGGAGAAGACUGCGGGUUCGAGUCCCUUACGGUACG
The yeast fitness of the first is lower: 0.678 for the first, 0.83 for the second.

Going from GUUCCGUUGGCGUAAUGGUAACGCGUCUCCCUCCUAAGGAGAAGACUGCGGGUUCGAGUCCCGUACAGAACG to GUUCCGUUGGCGUAAUGGUAACGCGUCUCCCUCCUAAGGAGAAGACUGCGGGUUCGAGUCCCGUACUGAACG, the yeast fitness falls from 0.951 to 0.918.

First: GUUCCGUUGGCGUAAUGGUAACGCGUCUCCCUCCUAAGGAGAAGACUGCGGGUUCGAGUCCCGUACCGAACG
Second: GUUCCGUUGGCGUAAUGGUAACGCGUCUCCCUCCUAAGGAGAAGACUGCGGGUUCGAGUCGCGUAGGGAACG
The yeast fitness of the first is higher: 0.986 for the first, 0.625 for the second.

Going from GUUCCGUUGGCGUAAUGGUAACGCGUCUCCCUCCUAAGGAGAAGACUGCGGGUUCGAGUCCCGUUCGGAGCG to GUUCCGUUGGCGUAAUGGUAACGCGUCUCCCUCCUAAGGAGAAGACUGCGGGUUCGAGUCCCGCACGGACCG, the yeast fitness falls from 1.05 to 0.967.

Compared with GUUCCGUUGGCGUAAUGGUAACGCGUCUCCCUCCUAAGGAGAAGACUGCGGGUUCGAGUCCCGUACUGUACG, GUUCCGUUGGCGUAAUGGUAACGCGUCUCCCUCCUAAGGAGAAGACUGCGGGUUCGAGUCGCGUACUGAACG is lower in yeast fitness: 0.887 for the first, 0.61 for the second.

Going from GUUCCGUUGGCGUAAUGGUAACGCGUCUCCCUCCUAAGGAGAAGACUGCGGGUUCGAGUCCCGUCCGGACCG to GUUCCGUUGGCGUAAUGGUAACGCGUCUCCCUCCUAAGGAGAAGACUGCGGGUUCGAGUCCCGUUCCGAACG, the yeast fitness falls from 1.03 to 0.64.

First: GUUCCGUUGGCGUAAUGGUAACGCGUCUCCCUCCUAAGGAGAAGACUGCGGGUUCGAGUCACGUACGAAACG
Second: GUUCCGUUGGCGUAAUGGUAACGCGUCUCCCUCCUAAGGAGAAGACUGCGGGUUCGAGUCCCGUAUGGAUCG
The yeast fitness of the first is lower: 0.716 for the first, 0.923 for the second.

Going from GUUCCGUUGGCGUAAUGGUAACGCGUCUCCCUCCUAAGGAGAAGACUGCGGGUUCGAGUCACGUUCGGAACG to GUUCCGUUGGCGUAAUGGUAACGCGUCUCCCUCCUAAGGAGAAGACUGCGGGUUCGAGUCCUGUUCAGAACG, the yeast fitness falls from 0.604 to 0.532.

Compared with GUUCCGUUGGCGUAAUGGUAACGCGUCUCCCUCCUAAGGAGAAGACUGCGGGUUCGAGUCUCGUACGUAACG, GUUCCGUUGGCGUAAUGGUAACGCGUCUCCCUCCUAAGGAGAAGACUGCGGGUUCGAGUCUCGUACGAAACG is higher in yeast fitness: 0.639 for the first, 0.711 for the second.

Compared with GUUCCGUUGGCGUAAUGGUAACGCGUCUCCCUCCUAAGGAGAAGACUGCGGGUUCGAGUCUCGUACGCAACG, GUUCCGUUGGCGUAAUGGUAACGCGUCUCCCUCCUAAGGAGAAGACUGCGGGUUCGAGUCCGGUUCGGAACG is higher in yeast fitness: 0.68 for the first, 0.75 for the second.

First: GUUCCGUUGGCGUAAUGGUAACGCGUCUCCCUCCUAAGGAGAAGACUGCGGGUUCGAGUCCGGUACCGAACG
Second: GUUCCGUUGGCGUAAUGGUAACGCGUCUCCCUCCUAAGGAGAAGACUGCGGGUUCGAGUCCCGUACCUAACG
The yeast fitness of the first is lower: 0.614 for the first, 0.676 for the second.

Compared with GUUCCGUUGGCGUAAUGGUAACGCGUCUCCCUCCUAAGGAGAAGACUGCGGGUUCGAGUUCGGUACGGAGCG, GUUCCGUUGGCGUAAUGGUAACGCGUCUCCCUCCUAAGGAGAAGACUGCGGGUUCGAGUCCCGUAAGAAACG is higher in yeast fitness: 0.521 for the first, 0.695 for the second.

First: GUUCCGUUGGCGUAAUGGUAACGCGUCUCCCUCCUAAGGAGAAGACUGCGGGUUCGAGUCGCGUACGGUACG
Second: GUUCCGUUGGCGUAAUGGUAACGCGUCUCCCUCCUAAGGAGAAGACUGCGGGUUCGAGUCCCAUAAGGAACG
The yeast fitness of the first is lower: 0.635 for the first, 0.72 for the second.

Compared with GUUCCGUUGGCGUAAUGGUAACGCGUCUCCCUCCUAAGGAGAAGACUGCGGGUUCGAGUCCCGUACUCAACG, GUUCCGUUGGCGUAAUGGUAACGCGUCUCCCUCCUAAGGAGAAGACUGCGGGUUCGAGUCUCGUUCGGAACG is lower in yeast fitness: 0.773 for the first, 0.724 for the second.

Compared with GUUCCGUUGGCGUAAUGGUAACGCGUCUCCCUCCUAAGGAGAAGACUGCGGGUUCGAGUCCAGUAGGGAACG, GUUCCGUUGGCGUAAUGGUAACGCGUCUCCCUCCUAAGGAGAAGACUGCGGGUUCGAGUCCAGUAUGGAACG is lower in yeast fitness: 0.718 for the first, 0.694 for the second.

Going from GUUCCGUUGGCGUAAUGGUAACGCGUCUCCCUCCUAAGGAGAAGACUGCGGGUUCGAGUCCAGUUCGGAACG to GUUCCGUUGGCGUAAUGGUAACGCGUCUCCCUCCUAAGGAGAAGACUGCGGGUUCGAGUCCCGUAGCGAACG, the yeast fitness falls from 0.772 to 0.733.

Going from GUUCCGUUGGCGUAAUGGUAACGCGUCUCCCUCCUAAGGAGAAGACUGCGGGUUCGAGUCCCGUAGUGAACG to GUUCCGUUGGCGUAAUGGUAACGCGUCUCCCUCCUAAGGAGAAGACUGCGGGUUCGAGUCCCAUACAGAACG, the yeast fitness rises from 0.63 to 0.693.

Compared with GUUCCGUUGGCGUAAUGGUAACGCGUCUCCCUCCUAAGGAGAAGACUGCGGGUUCGAGUCCCGAACGGUACG, GUUCCGUUGGCGUAAUGGUAACGCGUCUCCCUCCUAAGGAGAAGACUGCGGGUUCGAGUCCUGUACCGAACG is higher in yeast fitness: 0.834 for the first, 0.917 for the second.

First: GUUCCGUUGGCGUAAUGGUAACGCGUCUCCCUCCUAAGGAGAAGACUGCGGGUUCGAGUCCUGUCCGGACCG
Second: GUUCCGUUGGCGUAAUGGUAACGCGUCUCCCUCCUAAGGAGAAGACUGCGGGUUCGAGUCCCGGACGGAACG
The yeast fitness of the first is lower: 0.619 for the first, 0.993 for the second.

Compared with GUUCCGUUGGCGUAAUGGUAACGCGUCUCCCUCCUAAGGAGAAGACUGCGGGUUCGAGUCCCGAACGGAACG, GUUCCGUUGGCGUAAUGGUAACGCGUCUCCCUCCUAAGGAGAAGACUGCGGGUUCGAGUCCCGCACGGAACG is higher in yeast fitness: 0.972 for the first, 0.985 for the second.

Going from GUUCCGUUGGCGUAAUGGUAACGCGUCUCCCUCCUAAGGAGAAGACUGCGGGUUCGAGUCCCCUCAGGAACG to GUUCCGUUGGCGUAAUGGUAACGCGUCUCCCUCCUAAGGAGAAGACUGCGGGUUCGAGUCCCGUACGUCACG, the yeast fitness rises from no more than 0.5 to 0.817.

First: GUUCCGUUGGCGUAAUGGUAACGCGUCUCCCUCCUAAGGAGAAGACUGCGGGUUCGAGUCCUGCACGGAACG
Second: GUUCCGUUGGCGUAAUGGUAACGCGUCUCCCUCCUAAGGAGAAGACUGCGGGUUCGAGUCCCAUACGGCACG
The yeast fitness of the first is higher: 1.02 for the first, 0.941 for the second.

Going from GUUCCGUUGGCGUAAUGGUAACGCGUCUCCCUCCUAAGGAGAAGACUGCGGGUUCGAGUCCCAUACGGGACG to GUUCCGUUGGCGUAAUGGUAACGCGUCUCCCUCCUAAGGAGAAGACUGCGGGUUCGAGUCCGAUACGGAACG, the yeast fitness falls from 0.878 to 0.796.

Going from GUUCCGUUGGCGUAAUGGUAACGCGUCUCCCUCCUAAGGAGAAGACUGCGGGUUCGAGUCUCGUACGGCACG to GUUCCGUUGGCGUAAUGGUAACGCGUCUCCCUCCUAAGGAGAAGACUGCGGGUUCGAGUCAUGUUCGGCACG, the yeast fitness falls from 0.882 to 0.52.

First: GUUCCGUUGGCGUAAUGGUAACGCGUCUCCCUCCUAAGGAGAAGACUGCGGGUUCGAGUCCCAUACGGACCG
Second: GUUCCGUUGGCGUAAUGGUAACGCGUCUCCCUCCUAAGGAGAAGACUGCGGGUUCGAGUCCCAUACGGAUCG
The yeast fitness of the first is higher: 0.973 for the first, 0.816 for the second.

Going from GUUCCGUUGGCGUAAUGGUAACGCGUCUCCCUCCUAAGGAGAAGACUGCGGGUUCGAGUCCCGUGAGGAACG to GUUCCGUUGGCGUAAUGGUAACGCGUCUCCCUCCUAAGGAGAAGACUGCGGGUUCGAGUCCCGUGUGGAACG, the yeast fitness rises from 0.716 to 0.993.

Going from GUUCCGUUGGCGUAAUGGUAACGCGUCUCCCUCCUAAGGAGAAGACUGCGGGUUCGAGUCCCGUUUGGAACG to GUUCCGUUGGCGUAAUGGUAACGCGUCUCCCUCCUAAGGAGAAGACUGCGGGUUCGAGUCCCGUCCGCAACG, the yeast fitness falls from 0.818 to 0.778.

Compared with GUUCCGUUGGCGUAAUGGUAACGCGUCUCCCUCCUAAGGAGAAGACUGCGGGUUCGAGUCCAGUACGGACCG, GUUCCGUUGGCGUAAUGGUAACGCGUCUCCCUCCUAAGGAGAAGACUGCGGGUUCGAGUCGCAUACGGAUCG is lower in yeast fitness: 0.955 for the first, 0.562 for the second.

Compared with GUUCCGUUGGCGUAAUGGUAACGCGUCUCCCUCCUAAGGAGAAGACUGCGGGUUCGAGUCCCGUACACAACG, GUUCCGUUGGCGUAAUGGUAACGCGUCUCCCUCCUAAGGAGAAGACUGCGGGUUCGAGUCCCAUUCGGAACG is higher in yeast fitness: 0.819 for the first, 0.945 for the second.

First: GUUCCGUUGGCGUAAUGGUAACGCGUCUCCCUCCUAAGGAGAAGACUGCGGGUUCGAGUCGUGUACGGAACG
Second: GUUCCGUUGGCGUAAUGGUAACGCGUCUCCCUCCUAAGGAGAAGACUGCGGGUUCGAGUCCUGUAUGGAACG
The yeast fitness of the first is lower: 0.613 for the first, 1.06 for the second.

First: GUUCCGUUGGCGUAAUGGUAACGCGUCUCCCUCCUAAGGAGAAGACUGCGGGUUCGAGUCCCAUAGGGGACG
Second: GUUCCGUUGGCGUAAUGGUAACGCGUCUCCCUCCUAAGGAGAAGACUGCGGGUUCGAGUCACGUACCGAACG
The yeast fitness of the first is lower: no more than 0.5 for the first, 0.664 for the second.

With GUUCCGUUGGCGUAAUGGUAACGCGUCUCCCUCCUAAGGAGAAGACUGCGGGUUCGAGUCCUGUACGGAGCG the yeast fitness was 0.997.
